A selection: hits, their analogues and other compounds. The true share with any hit is near 1.5%.
LANA-H2A inh – blocks KSHV LANA binding to histone H2A/H2B; Q9QR71; cell-free LANA-H2A/H2B peptide, fluorescence polarization; inhibition, % (concentration not given with the values); 0.6% of 320,000 active; in the data active = inhibition mostly above about 10%, no sharp cut-off; inactive = mostly below about 6.7%
CAL PDZ FP-1 – blocks peptide binding to human CAL PDZ domain; AID 504414; 0.02% of 330,000 active; Q9HD26; inhibition, % at 20 µM; purified CAL PDZ, TMR-peptide fluorescence polarization, 1 h;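 active = highest replicate inhibition of at least 40%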;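 note: plate controls were DMSO neutral control wells for no effect and unlabeled competitor peptide control wells for full effect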
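Test system: purified CerCALP PDZ construct; Compound dosing: one concentration, 20 µM compound; Also added: TMR-labelled reporter peptide T*-PRC34 bound in PDZ groove; Read-out: inhibition from polarization loss; Controls: unlabelled peptide and DMSO controls; Signal: FP readout, S and P plane fluorescence; Incubation: 1 h at RT.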
CaV13 FRET inh – Primary screen for inhibitors of IQ motif and Ca2+-dependent inactivation inhibitor domain binding in CACNA1D, Förster resonance energy transfer in living cells, …; HEK cells, CFP/YFP FRET ICDI-IQ, plate reader, 10 min; percent FRET-ratio fall versus neutral wells; inhibition, % at 12.3 µM; 0.098% of 340,000 active; AID 743397;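 active = mean replicate inhibition of at least 30% and at least 1% of replicates passing that level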;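 note: 0% = median of the neutral control wells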
LANA DNA inh – inhibitors of KSHV LANA C-terminal domain DNA binding; MBP-C-LANA/FAM-LBS DNA binding, fluorescence polarization; inhibition, % at 9 µM; 0.078% of 340,000 active;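 active = highest replicate inhibition at or above 60% at 9 µM, even if other replicates fall short; inactive = all replicates below 60% inhibition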;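 note: 0% = neutral control wells and 100% = 4 µM acridine orange control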
CAL PDZ FP-2 – inhibitors of human CAL PDZ peptide binding. Q9HD26. purified CAL PDZ, TMR-peptide fluorescence polarization, 1 h. inhibition, % at 24.9 µM. 0.92% of 300,000 active. AID 602252;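 active = mean inhibition of at least 30% with at least half of replicates also reaching 30%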;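 note: 0% = DMSO neutral control and 100% = excess unlabeled competitor peptide PRC23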
Keap1 Nrf2 FP – Keap1-Nrf2 (human) interaction inhibition; inhibition, % at 9.4 µM; Keap1 Kelch-Nrf2 peptide fluorescence polarization, 1536-well; 0.15% of 340,000 active; Q14145; in the data active = inhibition above about 12%;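 note: human Keap1 Kelch domain with fluorescein labeled Nrf2 9mer peptide probe; 0% = neutral control wells and 100% = peptide positive control; higher means more block of Keap1 binding to Nrf2 peptide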
Target sequence (Q14145 whole entry, looked up, the tested form may be a part): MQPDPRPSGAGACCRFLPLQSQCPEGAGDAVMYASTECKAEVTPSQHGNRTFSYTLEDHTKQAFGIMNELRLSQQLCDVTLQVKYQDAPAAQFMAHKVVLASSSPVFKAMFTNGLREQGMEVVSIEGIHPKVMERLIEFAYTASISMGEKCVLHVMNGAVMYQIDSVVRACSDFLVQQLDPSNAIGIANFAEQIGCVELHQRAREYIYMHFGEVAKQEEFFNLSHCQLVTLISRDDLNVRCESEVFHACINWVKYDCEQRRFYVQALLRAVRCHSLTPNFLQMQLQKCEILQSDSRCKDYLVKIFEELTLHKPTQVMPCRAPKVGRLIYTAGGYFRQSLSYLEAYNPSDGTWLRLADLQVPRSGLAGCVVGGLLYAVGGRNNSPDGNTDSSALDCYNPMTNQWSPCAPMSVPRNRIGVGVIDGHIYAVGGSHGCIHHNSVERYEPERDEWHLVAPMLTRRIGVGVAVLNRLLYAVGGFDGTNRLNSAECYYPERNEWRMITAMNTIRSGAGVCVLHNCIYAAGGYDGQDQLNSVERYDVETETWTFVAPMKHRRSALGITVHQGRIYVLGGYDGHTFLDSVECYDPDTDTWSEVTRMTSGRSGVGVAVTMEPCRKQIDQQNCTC
Active calls of the source: *; . = not tested or not shown; + = active, no number.

SMILES	LANA-H2A inh	CAL PDZ FP-1	CaV13 FRET inh	LANA DNA inh	CAL PDZ FP-2	Keap1 Nrf2 FP
COC(=O)C1=C(C)N(C)C(=NCc2ccc(OC)cc2)NC1c1cccc(F)c1 (centres undefined)	.	.	-5	.	.	.
O=Cc1cn[nH]c1-c1cccc([N+](=O)[O-])c1	4	-1	18	1	-1	0
COc1cccc(N2CCN(C(=O)/C=C/c3ccco3)CC2)c1	-2	0	-4	0	6	1
NC(=O)[C@@H]1CCCN1C(=O)[C@@H](Cc1ccccc1)NC(=O)[C@H]1O[C@@H](n2ccc(=O)[nH]c2=O)[C@H](O)[C@@H]1O	.	.	-4	.	.	.
Cc1nn(CC(=O)N2CC(=O)Nc3ccccc32)c(C)c1[N+](=O)[O-]	3	1	-3	-2	63*	0
CC1CCCCC1NC(=O)Cn1cc([N+](=O)[O-])ccc1=O (centres undefined)	15*	-2	-6	0	.	5
CSc1ncc(CN2CCN(C3CCCC3)C(CCO)C2)cn1 (centres undefined)	4	-3	-17	0	31*	-4
Cc1ccc(NS(=O)(=O)c2cccc(C(=O)NC3CCN(Cc4ccccc4)CC3)c2)cc1	.	-1	-3	2	89*	-1
COc1cc(C)nc(-c2csc(C)n2)n1	20*	0	-4	2	-6	1
O=C(Nc1ccccc1C(=O)N1CCCC1)c1ccc(Cl)cc1Cl	18*	0	-22	1	-3	3
COc1ccc(Nc2nc(-c3cccs3)nc3ccccc23)cc1S(=O)(=O)N1CCOCC1	-1	-10	-2	1	-8	-1
O=c1c2c(c(-c3ccccc3)nn1Cc1ccccc1)CCCC2	3	-1	-5	0	-2	1
Nc1nc(C2CC(=O)OC23CCCCC3)cs1 (centres undefined)	9	-2	.	0	-3	1
Cc1cc(C)nc(Nc2n[nH]c(-c3ccccc3C)n2)n1	-3	-3	-2	2	5	-1
O=C(N/N=C/c1ccoc1)c1ccccc1Br	3	10	.	1	39*	-3
O=[N+]([O-])c1cc2c(ccc3occc32)o1	.	.	-8	.	.	.
O=C(NCc1cccc(C(F)(F)F)c1)C1CCCN(c2ncccn2)C1 (centres undefined)	131*	-2	-9	1	.	4
COCCn1c(=N)c(S(=O)(=O)c2ccc(F)cc2)cc2c(=O)n3ccccc3nc21	1	-4	104*	14	-4	6
CCCCC(CC)COC(=O)CCCCC(=O)OCC(CC)CCCC (centres undefined)	46*	0	.	1	-2	-4
O=C(Nc1ccc2ccccc2c1)c1cccc2ccccc12	.	0	-5	0	70*	4
COc1cc2c3nnc(-c4ccc(F)cc4)c-3cn(Cc3ccc(F)cc3)c2cc1OC	-2	1	-6	24	.	8
COc1ccc(NC(=O)COC(=O)C23CC4CC(CC(Cl)(C4)C2)C3)c(OC)c1	171*	0	-5	0	0	-4
Cc1ccccc1N(CC(=O)O)S(C)(=O)=O	3	1	.	0	-3	0
CC(C)(C)c1nnc(NC(=O)Nc2ccc(Cl)cc2)s1	-6	-1	4	1	0	2
Cc1cc(C(=O)NNC(=O)c2ccc(Cl)c(S(N)(=O)=O)c2)c(C)o1	7	0	-6	10	64*	0
SMILES	LANA-H2A inh	CAL PDZ FP-1	CaV13 FRET inh	LANA DNA inh	CAL PDZ FP-2	Keap1 Nrf2 FP
O=c1[nH]c(/C=C/c2ccccc2F)nc2ccccc12	1	15	-5	-1	1	3
CCN1C(=O)CS/C1=N\S(=O)(=O)c1ccccc1	-3	0	-15	1	76*	-1
Cc1ccc(-c2n[nH]c(=O)c3ccccc23)cc1S(=O)(=O)NCCN1CCOCC1	1	.	.	-1	42*	-1
O=C(Nc1ncc2c(n1)CC(c1ccco1)CC2=O)c1ccccc1 (centres undefined)	44*	-1	-5	1	-1	3
CC1(C(=O)NCc2ccccc2)CN(S(C)(=O)=O)CC(=O)N1Cc1ccco1 (centres undefined)	.	.	-4	.	.	.
COCCCn1c(=O)c2sccc2n(Cc2ccc(C)cc2)c1=O	3	-1	-21	-5	-6	-1
N#CC1C(=O)NC(c2ccccc2)=CC1c1ccccc1 (centres undefined)	.	-2	-2	-2	110*	2
Cc1cc(CN(C)C(=O)c2cc(COc3ccc4ncccc4c3)on2)on1	-3	-2	-15	2	76*	0
CN(c1ccccc1)S(=O)(=O)c1ccc(C(=O)NCC(c2ccco2)N2CCCCC2)cc1 (centres undefined)	39*	0	-6	0	.	-6
c1ccc(CCC2CCCCN2Cc2cn[nH]c2-c2cc3ccccc3o2)nc1 (centres undefined)	2	-1	-7	-1	101*	-4
O=C(NCCCN1CCOCC1)c1ccc2c(c1)N(Cc1cccc(Cl)c1)C(=O)c1ccccc1S2=O (centres undefined)	5	-1	-6	-2	37*	2
CN1CCCCC(NC(=O)COCc2ccccc2)C1=O (centres undefined)	.	.	-1	.	.	.
CCc1nc(SCC(=O)c2ccccc2)c2ccccc2n1	5	-2	39*	1	-1	-4
Cc1ccc(-n2nc3c(c2NC(=O)c2ccc4c(c2)OCO4)CS(=O)(=O)C3)cc1	-2	-3	-14	-1	3	0
CCC(=O)Nc1ccc(S(=O)(=O)NCc2ccco2)cc1	5	144*	-3	2	-1	-3
COCCNCC(=O)Nc1ccccc1Sc1ccccc1	1	-2	-4	-2	-1	-4
CC(=O)N/C(=C\c1ccccc1)C(=O)OCC(=O)NC1CCS(=O)(=O)C1 (centres undefined)	-9	0	-5	-1	.	-1
CC(C)C[C@H]1COc2cccc(NCCO)c2S(=O)(=O)N1	.	.	-4	.	.	.
CCOc1ccc(OCCCC(=O)NCCc2ccc(OC)cc2)cc1	11*	-3	-5	0	0	0
O=C(C=Cc1ccc(O)c(O)c1)NCC(=O)NC(Cc1ccccc1)C(=O)O (centres undefined)	.	.	-12	.	.	.
Cc1c(C(=O)Oc2ccc(F)cc2)sc2ncn(Cc3cccc(F)c3)c(=O)c12	-1	0	.	-1	1	-1
COc1ccc(-c2ccc3c(n2)CCCN3Cc2ccccc2C(F)(F)F)cc1	.	.	-5	.	.	.
